Experimental data from article PMC11128822 (Heliyon, 2024).
Where two headings read alike, the source gives them in different places.

Legend:
SARS-CoV-2 [1] = assay: Lung histology of infected hamsters; format: in vivo, Syrian hamsters
Procedure, shortened: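 Infected hamsters were dosed every 12 h from the time of infection. MOV was given by oral gavage under isoflurane in water with 10 % PEG400 and 2.5 % Kolliphor EL. FAV was given intraperitoneally to awake animals. Euthanasia was on D5. Lungs were collected after intratracheal instillation of 4 % formaldehyde, fixed 72 h at room temperature and paraffin-embedded. Lesions were graded semi-quantitatively (up to 4 = severe), and scores were summed.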

SARS-CoV-2 [2] = assay: microbe, parasite or virus in culture; format: cell-based, human; details: for viral infectious titres at the apical side of HAE vs virus control: D2 to D4
SARS-CoV-2 [3] = format: cell-based, human; details: D2 to D4
SARS-CoV-2 [4] = format: in vivo, Syrian hamsters; details: for reduction of lung infectious viral titers vs untreated: 300 mg/kg/day BID oral, D3
SARS-CoV-2 [5] = format: in vivo, Syrian hamsters
SARS-CoV-2 [6] = format: in vivo, Syrian hamsters; details: 150, 300, 400 mg/kg/day BID, from D0, D3
cytokines in lungs = assay: Expression level of seven cytokines in lungs; format: in vivo, Syrian hamsters; details: 300 mg/kg/day BID from D0, D5
SARS-CoV-2 genome [7] = format: in vivo, Syrian hamsters; details: hamster lungs
SARS-CoV-2 genome [8] = assay: Sequence analysis of the full-length viral genome in HAE supernatants; format: cell-based, human
COVID-19 [9] = details: phase 3 MOVE OUT trial; cited from earlier work
COVID-19 [10] = details: PANORAMIC trial, cited from earlier work
[11] = Molnupiravir pharmacokinetics: NHC trough concentration in plasma and lung; format: in vivo, Syrian hamsters
Procedure, shortened: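 MOV was given by oral gavage every 12 h, with the first dose at infection (D0), 12 h before (D-1) or 12 h after (D1). Hamsters were euthanised 15 h after the last dose on D3, giving trough values. Samples were EDTA plasma and lung lobes homogenised in 0.9 % NaCl. NHC was extracted with acetonitrile and quantified by UPLC-MS/MS (LLOQ 5 ng/mL). The partition coefficient was the lung:plasma concentration ratio.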

NC(=O)c1nc(F)c[nH]c1=O [FAV, Favipiravir]
cumulative pathological scores vs untreated group (SARS-CoV-2 [1]; FAV intraperitoneally 925 mg/kg/day BID, lungs at D5): significantly different score

CC(C)C(=O)OC[C@H]1O[C@@H](n2ccc(NO)nc2=O)[C@H](O)[C@@H]1O [MOV, molnupiravir]
viral infectious titres at the apical side of HAE vs virus control (SARS-CoV-2 [2]; 0.3 μM): significant decrease in infectious titres was observed only at D3 | viral infectious titres at the apical side of HAE vs virus control (SARS-CoV-2 [2]; 1 μM): Significant decrease | viral infectious titres at the apical side of HAE vs virus control (SARS-CoV-2 [2]; 3 μM): Significant decrease | IC50 (SARS-CoV-2 [2]; Severe acute respiratory syndrome coronavirus 2, in Homo sapiens): 1 µM | viral RNA yields at the apical side of HAE vs virus control (SARS-CoV-2 [3]; 0.3 μM): no significant reduction | viral RNA yields at the apical side of HAE vs virus control (SARS-CoV-2 [3]; 1 μM): significant reduction was observed at D3 and D4 | viral RNA yields at the apical side of HAE vs virus control (SARS-CoV-2 [3]; 3 μM): significant decrease | infectious titers in clarified lung homogenates vs untreated animals (SARS-CoV-2 [4]; 150, 300 and 400 mg/kg/day BID oral, from D0, lungs at D3): significantly lower | lung particle-to-infectious unit ratio vs untreated (SARS-CoV-2 [4]; dose assessment experiment, 150-400 mg/kg/day BID): No significant differences | reduction of lung infectious viral titers vs untreated (SARS-CoV-2 [4]; pre-emptive (D0)): 1.03 log10 | lung particles to infectious unit ratio vs control (SARS-CoV-2 [4]; preventive (D-1), 300 mg/kg/day BID): significant elevation | reduction of lung infectious viral titers vs untreated (SARS-CoV-2 [4]; preventive (D-1)): 1.12 log10 | viral RNA yields in lungs vs control group (SARS-CoV-2 [5]; 300 mg/kg/day BID, three treated groups (D-1, D0, D1)): did not differ significantly | viral RNA yields in lungs vs untreated animals (SARS-CoV-2 [5]; 150 or 400 mg/kg/day BID oral, from D0, D3): significant lower | RNA viral yields in nasal washes vs untreated animals (SARS-CoV-2 [6]): no significant differences | expression of IL10 in lungs vs vehicle group (cytokines in lungs): reduction was not significant | expression of TNF in lungs vs vehicle group (cytokines in lungs): reduction was not significant | expression of cytokine CCl5 in lungs vs vehicle group (cytokines in lungs): significantly decrease | expression of cytokine CxCl10 in lungs vs vehicle group (cytokines in lungs): significantly decrease | cumulative pathological scores vs untreated group (SARS-CoV-2 [1]; MOV 300 mg/kg/day BID from D0, lungs at D5): no significant difference | G to A MVs vs untreated group (SARS-CoV-2 genome [7]; 300 mg/kg/day BID): significant increase | mean frequency of transitions-type MVs vs untreated (SARS-CoV-2 genome [7]; 300 mg/kg/day BID): higher in the treated group compared to the untreated group, but not significantly | number of MVs with a frequency greater than 10 % vs untreated (SARS-CoV-2 genome [7]; 300 mg/kg/day BID): significant higher number | mean number of MVs per genome (SARS-CoV-2 genome [7]; 300 mg/kg/day BID from D0): 29.5 | average number of MVs per genome (SARS-CoV-2 genome [8]; 0.3 μM): 20 | mean frequency of transition-type MVs (SARS-CoV-2 genome [8]; 0.3 μM): 0.81 | average number of MVs per genome (SARS-CoV-2 genome [8]; 1 μM): 88 | mean frequency of transition-type MVs (SARS-CoV-2 genome [8]; 1 μM): 0.97 | average number of MVs per genome (SARS-CoV-2 genome [8]; 3 μM): 18.3 | mean frequency of transition-type MVs (SARS-CoV-2 genome [8]; 3 μM): 0.89 | increase of type C to U-MVs, exposed vs non-exposed HAE (SARS-CoV-2 genome [8]; pooled analysis): significance found | efficacy in reducing the risk of hospitalisation or death (COVID-19 [9]): modest efficacy | time to recovery (COVID-19 [10]): reduced time to recovery | viral load (COVID-19 [10]): reduced viral load | reduction in the risk of hospitalisation or death (COVID-19 [10]; vaccinated patients): no reduction

O=c1nc(NO)ccn1[C@@H]1O[C@H](CO)[C@@H](O)[C@H]1O [NHC, β-D N4-hydroxycytidine]
NHC concentration in lung, 400 mg/kg/day BID compared to 150 mg/kg/day BID ([11]; 15 h after last intake): significantly higher | NHC plasma trough concentrations ([11]; 15 h after last intake, MOV 150, 300, 400 mg/kg/day BID oral): comparable between doses | lung and plasma NHC trough concentrations between treatment strategies ([11]; MOV 300 mg/kg/day BID from D-1, D0 or D1): no difference | Lung partition coefficients (ratio of lung over plasma concentrations) ([11]; dose assessment experiment, all doses): above 1 | pulmonary partition coefficient ([11]; therapeutic strategies experiment, 300 mg/kg/day BID): above 1

CCC(CC)COC(=O)[C@H](C)N[P@](=O)(OC[C@H]1O[C@@](C#N)(c2ccc3c(N)ncnn23)[C@H](O)[C@@H]1O)Oc1ccccc1 [RDV, Remdesivir]
infectious titres in HAE (SARS-CoV-2 [2]; 10 μM, positive control): significantly reduced
